From ChEMBL document CHEMBL4219079, “Design, synthesis, and evaluation of the antiproliferative activity of hydantoin-derived antiandrogen-genistein conjugates” (Bioorg Med Chem, 2018)
The source made the active and inactive calls. The calls are words filed in the database; no cut-off is given here.

How the values were obtained:
LNCaP [1] = assay: Cell cycle arrest in human LNCAP cells assessed as accumulation at greater G2 phase at 5 uM after 24 hrs by propidium iodide staining based flow cytometry (reference value: -0.37%); type: functional
CWR22R [2] = assay: Antiproliferative activity against human 22Rv1 cells harboring truncated AR at 1.25 uM after 72 hrs by MTS assay relative to control; type: functional
How it was run: (§1)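 PC3, C4-2 and 22Rv1 prostate cancer cells treated in serum-fed medium with a range of doses, up to 50 μM. Growth read at 72 h post-treatment by MTS assay as percent of control. Data are averages of two independent experiments, each done in duplicate.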

PC-3 [3] = assay: Antiproliferative activity against human AR negative PC3 cells at 2.5 uM after 72 hrs by MTS assay relative to control; type: functional; how it was run: as §1
LNCaP [4] = assay: Cell cycle arrest in human LNCAP cells assessed as accumulation at G1 phase at 2.5 uM after 24 hrs by propidium iodide staining based flow cytometry (reference value: 52.4%); type: functional
LNCaP [5] = assay: Antiproliferative activity against human LNCAP cells after 72 hrs by MTS assay; type: functional, cell-based
How it was run: (§2)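 Seeded at 4,500 cells per well and exposed to compound in triplicate for 72 h. LNCaP were cultured in phenol-red-free RPMI-1640 and DU145 in EMEM, each with 10% FBS and penicillin/streptomycin, at 37 °C under 5% CO2. Viability was read by MTS. IC50 came from dose-response curve fitting. For combination lines, genistein was given together with enzalutamide.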

LNCaP [6] = assay: Cell cycle arrest in human LNCAP cells assessed as accumulation at G2 phase at 5 uM after 24 hrs by propidium iodide staining based flow cytometry (reference value: 9.83%); type: functional
LNCaP [7] = assay: Cell cycle arrest in human LNCAP cells assessed as accumulation at greater G2 phase at 2.5 uM after 24 hrs by propidium iodide staining based flow cytometry (reference value: -0.37%); type: functional
DU-145 [8] = assay: Antiproliferative activity against human DU145 cells assessed as cell survival up to 100 uM after 72 hrs by MTS assay relative to control; type: functional
How it was run: (§3)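 LNCaP (phenol-red free RPMI-1640) or DU145 (EMEM), each with 10% FBS and penicillin/streptomycin, at 37 °C in 5% CO2. Cells seeded at 4,500 per well and exposed to compound in triplicate for 72 h. Viability read by MTS. Curves are the average of triplicate experiments, with IC50 taken from curve fitting.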

LNCaP [9] = assay: Cell cycle arrest in human LNCAP cells assessed as accumulation at S phase at 5 uM after 24 hrs by propidium iodide staining based flow cytometry (reference value: 37.5%); type: functional
LNCaP [10] = assay: Cell cycle arrest in human LNCAP cells assessed as accumulation at S phase at 2.5 uM after 24 hrs by propidium iodide staining based flow cytometry (reference value: 37.5%); type: functional
LNCaP [11] = assay: Downregulation of AR protein level in human LNCAP cells at 1.25 to 2.5 uM after 24 hrs in presence of proteasome inhibitor bortezomib by Western blot method; type: functional, cell-based
How it was run: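 LNCaP seeded at 10^6 cells/dish and pretreated with bortezomib at 20 nM or 40 nM for 2 h. Cells were then exposed to compound for 24 h. AR protein was assessed by immunoblot after Bradford-normalized SDS-PAGE (100 V, 2 h) and nitrocellulose transfer, with actin as loading control.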

LNCaP [12] = assay: Cell cycle arrest in human LNCAP cells assessed as accumulation at less G1 phase at 2.5 uM after 24 hrs by propidium iodide staining based flow cytometry (reference value: 1.5%); type: functional
DU-145 [13] = assay: Antiproliferative activity against human DU145 cells after 72 hrs by MTS assay; type: functional, cell-based; how it was run: as §2
LNCaP [14] = assay: Cell cycle arrest in human LNCAP cells assessed as accumulation at G2 phase at 2.5 uM after 24 hrs by propidium iodide staining based flow cytometry (reference value: 9.83%); type: functional
LNCaP [15] = assay: Cell cycle arrest in human LNCAP cells assessed as accumulation at less G1 phase at 5 uM after 24 hrs by propidium iodide staining based flow cytometry (reference value: 1.5%); type: functional
LNCaP C4-2 [16] = assay: Antiproliferative activity against human AR positive C4-2 cells at 1.25 uM after 72 hrs by MTS assay relative to control; type: functional; how it was run: as §1
LNCaP [17] = assay: Antiproliferative activity against human LNCAP cells assessed as cell survival up to 100 uM after 72 hrs by MTS assay relative to control; type: functional; how it was run: as §3
LNCaP [18] = assay: Cell cycle arrest in human LNCAP cells assessed as accumulation at G1 phase at 5 uM after 24 hrs by propidium iodide staining based flow cytometry (reference value: 52.4%); type: functional
LNCaP [19] = assay: Downregulation of AR protein level in human LNCAP cells after 24 hrs by Western blot method; type: functional, cell-based
How it was run: (§4)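 LNCaP seeded at 10^6 cells/dish 24 h before a 24 h compound treatment, with DMSO as control. Lysates were made in CelLyticM with protease inhibitors and quantified by Bradford. Equal protein was run on SDS-PAGE at 100 V for 2 h, transferred to nitrocellulose, and probed for AR, with actin as loading control.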

CWR22R [20] = assay: Antiproliferative activity against human 22Rv1 cells harboring truncated AR up to 25 uM after 72 hrs by MTS assay; type: functional, cell-based; how it was run: as §1
LNCaP [21] = assay: Cell cycle arrest in human LNCAP cells assessed as accumulation at S phase at 40 uM after 24 hrs by propidium iodide staining based flow cytometry (reference value: 37.5%); type: functional
LNCaP [22] = assay: Cell cycle arrest in human LNCAP cells assessed as accumulation at G2 phase at 40 uM after 24 hrs by propidium iodide staining based flow cytometry (reference value: 9.83%); type: functional
LNCaP [23] = assay: Cell cycle arrest in human LNCAP cells assessed as accumulation at less G1 phase at 40 uM after 24 hrs by propidium iodide staining based flow cytometry (reference value: 1.5%); type: functional
LNCaP [24] = assay: Cell cycle arrest in human LNCAP cells assessed as accumulation at G1 phase at 40 uM after 24 hrs by propidium iodide staining based flow cytometry (reference value: 52.4%); type: functional
LNCaP [25] = assay: Cell cycle arrest in human LNCAP cells assessed as accumulation at greater G2 phase at 40 uM after 24 hrs by propidium iodide staining based flow cytometry (reference value: -0.37%); type: functional
Homo sapiens = organism: Homo sapiens; assay: Inhibition of HDAC6/HSP90 in human LNCAP cells assessed as downregulation of AR protein level at 2.5 uM after 24 hrs by Western blot method; type: cell-based; how it was run: as §4
PC-3 [26] = assay: Antiproliferative activity against human AR negative PC3 cells at 50 uM after 72 hrs by MTS assay relative to control; type: functional; how it was run: as §1
LNCaP [27] = assay: Cell cycle arrest in human LNCAP cells assessed as accumulation at S phase at 25 uM after 24 hrs by propidium iodide staining based flow cytometry (reference value: 37.5%); type: functional
LNCaP [28] = assay: Cell cycle arrest in human LNCAP cells assessed as accumulation at less G1 phase at 25 uM after 24 hrs by propidium iodide staining based flow cytometry (reference value: 1.5%); type: functional
DU-145 [29] = assay: Antiproliferative activity against human DU145 cells after 72 hrs in presence of enzalutamide by MTS assay; type: functional, cell-based; how it was run: as §2
LNCaP [30] = assay: Antiproliferative activity against human LNCAP cells assessed as cell survival at 100 uM after 72 hrs in presence of enzalutamide by MTS assay relative to control; type: functional; details: read-out: Survival; how it was run: as §3
LNCaP [31] = assay: Antiproliferative activity against human LNCAP cells; type: functional, cell-based
CWR22R [32] = assay: Antiproliferative activity against human 22Rv1 cells harboring truncated AR at 50 uM after 72 hrs by MTS assay relative to control; type: functional; how it was run: as §1
LNCaP C4-2 [33] = assay: Antiproliferative activity against human AR positive C4-2 cells at 50 uM after 72 hrs by MTS assay relative to control; type: functional; how it was run: as §1
LNCaP [34] = assay: Antiproliferative activity against human LNCAP cells after 72 hrs in presence of enzalutamide by MTS assay; type: functional, cell-based; how it was run: as §2
LNCaP [35] = assay: Cell cycle arrest in human LNCAP cells assessed as accumulation at G1 phase at 25 uM after 24 hrs by propidium iodide staining based flow cytometry (reference value: 52.4%); type: functional
LNCaP [36] = assay: Cell cycle arrest in human LNCAP cells assessed as accumulation at greater G2 phase at 25 uM after 24 hrs by propidium iodide staining based flow cytometry (reference value: -0.37%); type: functional
LNCaP [37] = assay: Cell cycle arrest in human LNCAP cells assessed as accumulation at G2 phase at 25 uM after 24 hrs by propidium iodide staining based flow cytometry (reference value: 9.83%); type: functional

For `CC1(C)C(=O)N(c2ccc(C#N)c(C(F)(F)F)c2)C(=O)N1CCCCc1cn(CCOCCOCCOCCOCCOCCOCCOCCOc2cc(O)c3c(=O)c(-c4ccc(O)cc4)coc3c2)nn1`, the Activity (LNCaP [1]) was -0.63%, the Activity (CWR22R [2]) was 15 - 20% and the Activity (PC-3 [3]) was 5 - 10%. For the same compound, the Activity (LNCaP [4]) was 34%, the IC50 (LNCaP [5]) was 1.4 µM and the Activity (LNCaP [6]) was 11.3%. For the same compound, the Activity (LNCaP [7]) was 0.55%, the Survival (DU-145 [8]) was <40% and the Activity (LNCaP [9]) was 50.8%. The Activity (LNCaP [10]) was 54.7%, the Activity (LNCaP [11]) was “Active” and the Activity (LNCaP [12]) was -0.094%. It also gave an IC50 (DU-145 [13]; DU-145, 72 h) of 3.4 µM, an Activity (LNCaP [14]) of 10.6% and an Activity (LNCaP [15]) of -0.92%. The Activity (LNCaP C4-2 [16]) was 50%, the Survival (LNCaP [17]) was <40% and the Activity (LNCaP [18]) was 39.2%. The Activity (LNCaP [19]) was “Dose-dependent effect”.
With `CC1(C)C(=O)N(c2ccc(C#N)c(C(F)(F)F)c2)C(=S)N1c1ccc(-c2cn(CCOCCOCCOCCOCCOCCOCCOCCOc3cc(O)c4c(=O)c(-c5ccc(O)cc5)coc4c3)nn2)cc1` the Activity (LNCaP [5]) was “inactive” and the Activity (DU-145 [13]) was “inactive”.
With `CNC(=O)c1ccc(N2C(=S)N(c3ccc(C#N)c(C(F)(F)F)c3)C(=O)C2(C)C)cc1F` the Activity (CWR22R [20]) was “Active”.
In the case of `C#CCCCCN1C(=O)N(c2ccc(C#N)c(C(F)(F)F)c2)C(=O)C1(C)C`, the Activity (LNCaP [21]) is reported as 54.2%, the Activity (LNCaP [22]) is reported as 13.4% and the Activity (LNCaP [23]) is reported as -0.44%. The Activity (LNCaP [24]) was 33.1% and the Activity (LNCaP [25]) was -0.21%.
`CC1(C)C(=O)N(c2ccc(C#N)c(C(F)(F)F)c2)C(=S)N1c1ccc(-c2cn(CCOc3cc(O)c4c(=O)c(-c5ccc(O)cc5)coc4c3)nn2)cc1` was tested, and the Activity (LNCaP [5]) was “inactive” and the Activity (DU-145 [13]) was “inactive”.
`CC1(C)C(=O)N(c2ccc(C#N)c(C(F)(F)F)c2)C(=O)N1CCCCc1cn(CCOc2cc(O)c3c(=O)c(-c4ccc(O)cc4)coc3c2)nn1` was tested, and the Activity (LNCaP [5]) was “inactive” and the Activity (DU-145 [13]) was “inactive”.
`O=c1c(-c2ccc(O)cc2)coc2cc(O)cc(O)c12` [GENISTEIN] was tested, and the inhibition (Homo sapiens) was “Active”, the IC50 (LNCaP [5]) was 24 µM and the Activity (PC-3 [26]) was 40%. The Activity (LNCaP [27]) was 52.5%, the Activity (LNCaP [28]) was -0.34% and the Activity (DU-145 [29]) was “Dose-dependent effect”. It also gave a viability at 100 µM (LNCaP [30]) of 40%, an IC50 (LNCaP [31]) of 10 to 40 µM and an Activity (CWR22R [32]) of 40%. The Activity (LNCaP C4-2 [33]) was 40%, the IC50 (LNCaP [34]) was 31.7 µM and the Activity (LNCaP [35]) was 37.1%. It also gave an Activity (LNCaP [36]) of 0.21% and an Activity (LNCaP [37]) of 9.34%.
`CC1(C)C(=O)N(c2ccc(C#N)c(C(F)(F)F)c2)C(=S)N1Cc1ccc(-c2cn(CCOCCOCCOCCOCCOCCOCCOCCOc3cc(O)c4c(=O)c(-c5ccc(O)cc5)coc4c3)nn2)cc1` was tested, and the Activity (LNCaP [5]) was “inactive” and the Activity (DU-145 [13]) was “inactive”.
For `CC1(C)C(=O)N(c2ccc(C#N)c(C(F)(F)F)c2)C(=S)N1Cc1ccc(-c2cn(CCOc3cc(O)c4c(=O)c(-c5ccc(O)cc5)coc4c3)nn2)cc1`, the Activity (LNCaP [5]) was “inactive” and the Activity (DU-145 [13]) was “inactive”.
